Results of several laboratories.
Protocols differ between the studies behind these lines. Values after ≈ are worked out from the molar mass of the structure shown.
Organism: Nakaseomyces glabratus

Structure (SMILES) | test | system | setting | quantity | value
CCOC(=O)c1nc2ccccc2c(=O)n1Cc1cn(-c2ccccc2[N+](=O)[O-])nn1 | microbial growth, broth dilution | ATCC90030 | 24 h | IC50 | 272 µg/mL (≈ 648 µM)
CCCCCCCCCN1CCNCC1 | microbial growth, broth dilution | ATCC2001 | 48 h | MIC | 31.3 µg/mL (≈ 147 µM)
COc1ccc(-c2cc(OC)cc(C(C)C#Cc3c(C)nc(N)nc3N)c2)cc1 (centres unmarked) | microbial growth, resazurin | – | – | MIC | 3.1 µg/mL (≈ 7.98 µM)
CCCCCCOc1c(OC)cc(NC(C)CCCNC(=O)C(N)Cc2cnc[nH]2)c2nc(C(C)(C)C)ccc12 (centres unmarked) | microbial growth | ATCC90030 | – | IC50 | 19.2 µg/mL (≈ 34.8 µM)
CCCCCCCCCN1CCN(CC(O)(Cn2cncn2)c2ccc(F)cc2F)CC1 (centres unmarked) | microbial growth, broth dilution | ATCC2001 | 48 h | MIC | 3.9 µg/mL (≈ 8.67 µM)
C=CCCCCCCCCCCCC(O)CC(O)CO (centres unmarked) | microbial growth, broth dilution | ATCC90030 | – | IC50 | > 200 µg/mL
CCOC(=O)c1nc2ccccc2c(=O)n1Cc1cn(-c2ccc(Cl)cc2)nn1 | microbial growth, broth dilution | ATCC90030 | 24 h | IC50 | 195 µg/mL (≈ 476 µM)
C[C@@H]1[C@H](O)[C@@H](C)/C=C/C=C/C=C/C=C/C=C/C=C/C=C/[C@H](O[C@@H]2O[C@H](C)[C@@H](O)[C@H](N)[C@@H]2O)C[C@@H]2O[C@](O)(C[C@@H](O)C[C@@H](O)[C@H](O)CC[C@@H](O)C[C@@H](O)CC(=O)O[C@H]1C)C[C@H](O)[C@H]2C(=O)O | microbial killing | ATCC90030 | – | MFC | 0.63 µg/mL (≈ 0.682 µM)
CCOC(=O)c1nc2ccccc2c(=O)n1Cc1cn(-c2cccc(OC)c2)nn1 | microbial growth, broth dilution | ATCC90030 | 24 h | IC50 | 417 µg/mL (≈ 1030 µM)
CCCCCOc1c(OC)cc(NC(C)CCCNC(=O)C(N)CC(C)C)c2nc(C(C)(C)C)ccc12 (centres unmarked) | microbial growth | ATCC90030 | – | IC50 | 11.3 µg/mL (≈ 22 µM)
CCOC(=O)c1nc2ccccc2c(=O)n1Cc1cn(-c2ccc(F)cc2)nn1 | microbial growth, broth dilution | ATCC90030 | 24 h | IC50 | 292 µg/mL (≈ 744 µM)
CCCCCOc1c(OC)cc(NC(C)CCCNC(=O)C(N)CCCNC(=N)N)c2nc(C(C)(C)C)ccc12 (centres unmarked) | microbial growth | ATCC90030 | – | IC50 | 19.1 µg/mL (≈ 34.2 µM)
CCCCCCCCCCCN1CCNCC1 | microbial growth, broth dilution | ATCC2001 | 48 h | MIC | 7.8 µg/mL (≈ 32.4 µM)
OC(Cn1cncn1)(Cn1cncn1)c1ccc(F)cc1F | microbial growth, broth dilution | ATCC90030 | 24 h | IC50 | 7.8 µg/mL (≈ 25.5 µM)
CCCCCCCCCCN1CCN(CC(O)(Cn2cncn2)c2ccc(Cl)cc2Cl)CC1 (centres unmarked) | microbial growth, broth dilution | ATCC2001 | 48 h | MIC | 0.975 µg/mL (≈ 1.96 µM)
CCCCCCOc1c(OC)cc(NC(C)CCCN)c2nc(C(C)(C)C)ccc12 (centres unmarked) | microbial growth | ATCC90030 | – | IC50 | 11.5 µg/mL (≈ 27.6 µM)
OC(Cn1cncn1)(Cn1cncn1)c1ccc(F)cc1F | microbial killing | ATCC1182 | – | MFC | > 64 µg/mL
CCOC(=O)c1nc2ccccc2c(=O)n1Cc1cn(-c2ccccc2C)nn1 | microbial growth, broth dilution | ATCC90030 | 24 h | IC50 | 351 µg/mL (≈ 902 µM)
CCCCCCCCCCCCN1CCN(CC(O)(Cn2cncn2)c2ccc(Cl)cc2Cl)CC1 (centres unmarked) | microbial growth, broth dilution | ATCC2001 | 48 h | MIC | 0.975 µg/mL (≈ 1.86 µM)
CCOC(=O)c1nc2ccccc2c(=O)n1Cc1cn(-c2ccc(OC)cc2)nn1 | microbial growth, broth dilution | ATCC90030 | 24 h | IC50 | 118 µg/mL (≈ 292 µM)
CCCCCCCCOc1c(OC)cc(NC(C)CCCNC(=O)C2CCCN2)c2nc(C(C)(C)C)ccc12 (centres unmarked) | microbial growth | ATCC90030 | – | IC50 | 11 µg/mL (≈ 20.3 µM)
CCCCCCCCCCCCCCN1CCN(CC(O)(Cn2cncn2)c2ccc(F)cc2F)CC1 (centres unmarked) | microbial growth, broth dilution | ATCC2001 | 48 h | MIC | > 31.3 µg/mL
C[C@@H]1[C@H](O)[C@@H](C)/C=C/C=C/C=C/C=C/C=C/C=C/C=C/[C@H](O[C@@H]2O[C@H](C)[C@@H](O)[C@H](N)[C@@H]2O)C[C@@H]2O[C@](O)(C[C@@H](O)C[C@@H](O)[C@H](O)CC[C@@H](O)C[C@@H](O)CC(=O)O[C@H]1C)C[C@H](O)[C@H]2C(=O)O | microbial growth | ATCC90030 | – | IC50 | 0.31 µg/mL (≈ 0.335 µM)
OC(Cn1cncn1)(Cn1cncn1)c1ccc(F)cc1F | microbial growth, broth dilution | MY1381 | – | MIC50 | 4 µg/mL (≈ 13.1 µM)
CCCCOc1c(OC)cc(NC(C)CCCN)c2nc(C(C)(C)C)cc(C)c12 (centres unmarked) | microbial killing | ATCC90030 | – | MFC | > 20 µg/mL
CCCCCCCCN1CCNCC1 | microbial growth, broth dilution | ATCC2001 | 48 h | MIC | > 31.3 µg/mL
CCOC(=O)c1nc2ccccc2c(=O)n1Cc1cn(-c2cccc(Cl)c2)nn1 | microbial growth, broth dilution | ATCC90030 | 24 h | IC50 | 58.2 µg/mL (≈ 142 µM)
CCCCCCCCCCCCCN1CCN(CC(O)(Cn2cncn2)c2ccc(F)cc2F)CC1 (centres unmarked) | microbial growth, broth dilution | ATCC2001 | 48 h | MIC | 0.975 µg/mL (≈ 1.93 µM)
CCCCCCOc1c(OC)cc(NC(C)CCCN)c2nc(C(C)(C)C)cc(C)c12 (centres unmarked) | microbial killing | ATCC90030 | – | MFC | 20 µg/mL (≈ 46.5 µM)
